In ChEMBL document CHEMBL1125281, “Identification and synthesis of a receptor binding site of human anaphylatoxin C5a” (J Med Chem, 1991):
Where a SMILES comes first, the peptide text is derived from it. Bridges are numbered along the chain shown (N, C = ends). The star is where a group is joined. Acm = CC(=O)NC*

Key:
[1] = target: T1, C5a anaphylatoxin chemotactic receptor 1 (Homo sapiens, UniProt P21730); assay: Inhibition of [125I]C5a binding to C5a anaphylatoxin chemotactic receptor in PMNL membranes; type: cell membranes
T1 sequence (P21730 whole entry): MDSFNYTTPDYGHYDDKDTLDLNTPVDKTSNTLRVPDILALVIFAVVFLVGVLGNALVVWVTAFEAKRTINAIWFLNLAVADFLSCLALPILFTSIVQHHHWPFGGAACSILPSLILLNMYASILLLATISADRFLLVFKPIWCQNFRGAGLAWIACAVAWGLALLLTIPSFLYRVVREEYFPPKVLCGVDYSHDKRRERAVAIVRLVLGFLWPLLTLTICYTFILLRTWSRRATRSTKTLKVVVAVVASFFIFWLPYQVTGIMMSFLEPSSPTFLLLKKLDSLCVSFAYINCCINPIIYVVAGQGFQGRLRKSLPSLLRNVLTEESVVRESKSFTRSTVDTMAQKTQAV

[2] = target: T1, C5a anaphylatoxin chemotactic receptor 1; assay: Inhibition of [125I]C5a binding to anaphylatoxin chemotactic receptor of PMNL membranes
[3] = target: T1, C5a anaphylatoxin chemotactic receptor 1; assay: Inhibition of [125I]C5a binding to anaphylatoxin chemotactic receptor of PMNL cells; type: cell-based
Outline: (§1)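 Intact human PMNL isolated from peripheral blood by one-step density centrifugation. Cells incubated 20 min at 23 °C with [125I]C5a (1 × 10⁻⁹ M), test peptide and protease inhibitors. Cells separated from free ligand by centrifugation through silicone oil at 10000g; pellet γ counts read.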

[4] = target: T1, C5a anaphylatoxin chemotactic receptor 1; assay: Inhibition of [125I]C5a binding to C5a anaphylatoxin chemotactic receptor in PMNL intact cells; inactive; type: cell-based; outline: as §1
[5] = target: T1, C5a anaphylatoxin chemotactic receptor 1; assay: Inhibition of [125I]-C5a anaphylatoxin chemotactic receptor binding to PMNL membranes.

Compound	Ki [2]	Ki [3]	also measured
CSCC[C@H](NC(=O)[C@H](CC(=O)O)NC(=O)[C@H](CCCCN)NC(=O)[C@H](Cc1cnc[nH]1)NC(C)=O)C(=O)N[C@@H](CCC(N)=O)C(=O)N[C@@H](CC(C)C)C(=O)NCC(=O)N[C@@H](CCCNC(=N)N)C(=O)O (Ac-HKDMQLGR-OH)			Ki [1]: 150 µM
CC[C@H](C)[C@H](NC(=O)[C@H](CCC(=O)O)NC(=O)[C@H](CCC(=O)O)NC(=O)[C@@H](NC(=O)[C@H](CCCCN)NC(=O)[C@H](CCCCN)NC(=O)[C@H](CCC(N)=O)NC(=O)[C@H](CC(C)C)NC(=O)[C@@H](N)[C@@H](C)O)[C@@H](C)CC)C(=O)N[C@@H](C)C(=O)N[C@@H](C)C(=O)N[C@@H](CCCCN)C(=O)N[C@@H](Cc1ccc(O)cc1)C(=O)N[C@@H](CCCCN)C(=O)O (H-TLQKKIEEIAAKYK-OH)	Not Active	Not Active	
CC(=O)NCSC[C@H](NC(=O)[C@H](C)NC(=O)[C@H](CCCCN)NC(=O)[C@H](CCCCN)NC(=O)[C@@H](NC(=O)[C@@H](NC(=O)[C@@H](N)CO)C(C)C)C(C)C)C(=O)N[C@@H](Cc1ccc(O)cc1)C(=O)N[C@@H](CC(=O)O)C(=O)NCC(=O)N[C@@H](C)C(=O)O (H-SVVKKAC(Acm)YDGA-OH)	Not Active	Not Active	
CC[C@H](C)[C@H](N)C(=O)N[C@@H](CO)C(=O)N[C@@H](Cc1cnc[nH]1)C(=O)N[C@@H](CCCCN)C(=O)N[C@@H](CC(=O)O)C(=O)N[C@@H](CCSC)C(=O)N[C@@H](CCC(N)=O)C(=O)N[C@@H](CC(C)C)C(=O)NCC(=O)N[C@@H](CCCNC(=N)N)C(=O)O [ISHKDMQLGR] (H-ISHKDMQLGR-OH)			Ki [1]: 300 µM
CSCC[C@H](NC(=O)[C@H](CC(=O)O)NC(=O)[C@H](CCCCN)NC(=O)[C@@H](N)Cc1c[nH]cn1)C(=O)N[C@@H](CCC(N)=O)C(=O)N[C@@H](CC(C)C)C(=O)NCC(=O)N[C@@H](CCCN=C(N)N)C(=O)O (H-HKDMQLGR-OH)			Ki [4]: Not Active; Ki [1]: 300 µM
CC(C)C[C@H](NC(=O)[C@H](CCC(N)=O)NC(=O)[C@H](CO)NC(=O)[C@H](C)NC(=O)[C@@H](NC(=O)[C@@H](NC(=O)[C@H](C)N)C(C)C)C(C)C)C(=O)N[C@@H](CCCN=C(N)N)C(=O)O (H-AVVASQLR-OH)	Not Active	Not Active	
CC[C@H](C)[C@H](NC(=O)[C@H](CC(N)=O)NC(=O)[C@H](C)NC(=O)[C@H](CCCN=C(N)N)NC(=O)[C@H](CC(C)C)NC(=O)[C@H](CCC(N)=O)NC(=O)[C@@H](N)CO)C(=O)N[C@@H](CO)C(=O)N[C@@H](Cc1c[nH]cn1)C(=O)N[C@@H](CCCCN)C(=O)N[C@@H](CC(=O)O)C(=O)N[C@@H](CCSC)C(=O)N[C@@H](CCC(N)=O)C(=O)N[C@@H](CC(C)C)C(=O)NCC(=O)N[C@@H](CCCN=C(N)N)C(=O)O (H-SQLRANISHKDMQLGR-OH)		Not Active	
CC[C@H](C)[C@H](NC(=O)[C@H](CC(N)=O)NC(=O)[C@H](C)NC(=O)[C@H](CCCNC(=N)N)NC(=O)[C@H](CC(C)C)NC(=O)[C@H](CCC(N)=O)NC(=O)[C@H](CO)NC(=O)[C@H](C)NC(=O)[C@@H](NC(=O)[C@@H](NC(=O)[C@H](CCSC)NC(C)=O)C(C)C)C(C)C)C(=O)N[C@@H](CO)C(=O)N[C@@H](Cc1cnc[nH]1)C(=O)N[C@@H](CCCCN)C(=O)N[C@@H](CC(=O)O)C(=O)N[C@@H](CCSC)C(=O)N[C@@H](CCC(N)=O)C(=O)N[C@@H](CC(C)C)C(=O)NCC(=O)N[C@@H](CCCNC(=N)N)C(=O)O (Ac-MVVASQLRANISHKDMQLGR-OH)			Ki [5]: 50 µM
CC(=O)N[C@@H](C)C(=O)N[C@@H](C)C(=O)N[C@@H](CCCCN)C(=O)N[C@@H](Cc1ccc(O)cc1)C(=O)N[C@@H](CCCCN)C(=O)N[C@@H](Cc1c[nH]cn1)C(=O)N[C@@H](CO)C(=O)N[C@H](C(=O)N[C@H](C(=O)N[C@@H](CCCCN)C(=O)N[C@@H](CCCCN)C(=O)O)C(C)C)C(C)C (Ac-AAKYKHSVVKK-OH)	Not Active	Not Active	
CC[C@H](C)[C@H](NC(=O)[C@H](CC(N)=O)NC(=O)[C@H](C)NC(=O)[C@H](CCCNC(=N)N)NC(=O)[C@H](CC(C)C)NC(=O)[C@H](CCC(N)=O)NC(=O)[C@H](CO)NC(=O)[C@H](C)NC(=O)[C@@H](NC(=O)[C@@H](NC(=O)[C@H](CCSC)NC(=O)[C@H](CCSC)NC(=O)[C@H](CCC(=O)O)NC(=O)[C@@H](NC(=O)[C@@H](N)Cc1ccccc1)[C@@H](C)O)C(C)C)C(C)C)C(=O)N[C@@H](CO)C(=O)N[C@@H](Cc1cnc[nH]1)C(=O)N[C@@H](CCCCN)C(=O)N[C@@H](CC(=O)O)C(=O)N[C@@H](CCSC)C(=O)N[C@@H](CCC(N)=O)C(=O)N[C@@H](CC(C)C)C(=O)NCC(=O)N[C@@H](CCCNC(=N)N)C(=O)O (H-FTEMMVVASQLRANISHKDMQLGR-OH)			Ki [5]: 100 µM
CC[C@H](C)[C@H](N)C(=O)N[C@@H](CO)C(=O)N[C@@H](Cc1c[nH]cn1)C(=O)N[C@@H](CCCCN)C(=O)N[C@@H](CC(=O)O)C(=O)N[C@@H](CCSC)C(=O)N[C@@H](CCC(N)=O)C(=O)N[C@@H](CC(C)C)C(=O)NCC(=O)N[C@@H](CCCN=C(N)N)C(=O)O [ISHKDMQLGR] (H-ISHKDMQLGR-OH)			Ki [4]: Not Active
CC[C@H](C)[C@@H]1NC(=O)[C@H](CCC(=O)O)NC(=O)[C@H](CCC(=O)O)NC(=O)[C@@H](NC(=O)[C@H](CCCCN)NC(=O)[C@H](CCCCN)NC(=O)[C@H](CCC(N)=O)NC(=O)[C@H](CC(C)C)NC(=O)[C@@H](N)[C@@H](C)O)CSSC[C@@H](C(=O)N[C@@H](Cc2ccc(O)cc2)C(=O)N[C@@H](CC(=O)O)C(=O)NCC(=O)N[C@@H](C)C(=O)O)NC(=O)[C@H](C)NC(=O)[C@H](CCCCN)NC(=O)[C@H](CCCCN)NC(=O)[C@H](C(C)C)NC(=O)[C@H](C(C)C)NC(=O)[C@H](CO)NC(=O)[C@H](Cc2c[nH]cn2)NC(=O)[C@H](CCCCN)NC(=O)[C@H](Cc2ccc(O)cc2)NC(=O)[C@H](CCCCN)NC(=O)[C@H](C)NC(=O)[C@H](C)NC1=O (H-TLQKKCEEIAAKYKHSVVKKACYDGA-OH; disulfide 6-22)	Not Active	Not Active	
CC(C)[C@H](NC(=O)[C@H](C)NC(=O)[C@H](C)NC(=O)CNC(=O)[C@H](CC(=O)O)NC(=O)[C@H](Cc1ccc(O)cc1)NC(=O)[C@H](C)NC(=O)[C@H](C)NC(=O)[C@H](CCCCN)NC(=O)[C@H](CCCCN)NC(=O)[C@@H](NC(=O)[C@@H](NC(=O)[C@H](CO)NC(=O)[C@@H](N)Cc1c[nH]cn1)C(C)C)C(C)C)C(=O)N[C@@H](CC(N)=O)C(=O)N[C@@H](CC(N)=O)C(=O)N[C@@H](CC(=O)O)C(=O)N[C@@H](CCC(=O)O)C(=O)O (H-HSVVKKAAYDGAAVNNDE-OH)	Not Active	Not Active	
CC[C@H](C)[C@H](NC(=O)[C@H](CCCNC(=N)N)NC(=O)[C@H](C)NC(=O)[C@H](C)NC(=O)[C@H](CCCNC(=N)N)NC(=O)[C@H](CCC(N)=O)NC(=O)[C@H](CCC(=O)O)NC(=O)[C@H](CSCNC(C)=O)NC(=O)[C@@H](NC(C)=O)[C@@H](C)O)C(=O)N[C@@H](CO)C(=O)N[C@@H](CC(C)C)C(=O)O (Ac-TC(Acm)EQRAARISL-OH)	Not Active	Not Active	
CSCC[C@H](NC(=O)[C@H](CC(=O)O)NC(=O)[C@H](CCCCN)NC(=O)[C@H](Cc1c[nH]cn1)NC(C)=O)C(=O)N[C@@H](CCC(N)=O)C(=O)N[C@@H](CC(C)C)C(=O)NCC(=O)N[C@@H](CCCN=C(N)N)C(=O)O (Ac-HKDMQLGR-OH)			Ki [4]: Not Active
CC[C@H](C)[C@H](NC(=O)[C@H](CCCN=C(N)N)NC(=O)[C@H](C)NC(=O)[C@@H](N)CSCNC(C)=O)C(=O)N[C@@H](CO)C(=O)N[C@@H](CC(C)C)C(=O)NCC(=O)N1CCC[C@H]1C(=O)N[C@@H](CCCN=C(N)N)C(=O)N[C@@H](CCSC)C(=O)N[C@@H](CSCNC(C)=O)C(=O)N[C@@H](CCCCN)C(=O)O (H-C(Acm)ARISLGPRMC(Acm)K-OH)	Not Active	Not Active	
CC(C)[C@@H]1NC(=O)[C@H](CO)NC(=O)[C@H](Cc2c[nH]cn2)NC(=O)[C@H](CCCCN)NC(=O)[C@H](Cc2ccc(O)cc2)NC(=O)[C@H](CCCCN)NC(=O)[C@H](C)NC(=O)[C@@H](N)CSSC[C@@H](C(=O)O)NC(=O)[C@H](C(C)C)NC1=O (H-CAKYKHSVVC-OH; disulfide 1-10)	Not Active	Not Active	
CC[C@H](C)[C@H](NC(=O)[C@H](CC(N)=O)NC(=O)[C@H](C)NC(=O)[C@H](CCCN=C(N)N)NC(=O)[C@H](CC(C)C)NC(=O)[C@H](CCC(N)=O)NC(=O)[C@H](CO)NC(=O)[C@H](C)NC(=O)[C@@H](NC(=O)[C@@H](NC(=O)[C@H](CCSC)NC(C)=O)C(C)C)C(C)C)C(=O)N[C@@H](CO)C(=O)N[C@@H](Cc1c[nH]cn1)C(=O)N[C@@H](CCCCN)C(=O)N[C@@H](CC(=O)O)C(=O)N[C@@H](CCSC)C(=O)N[C@@H](CCC(N)=O)C(=O)N[C@@H](CC(C)C)C(=O)NCC(=O)N[C@@H](CCCN=C(N)N)C(=O)O (Ac-MVVASQLRANISHKDMQLGR-OH)		Not Active	
CC(C)[C@H](NC(=O)[C@H](CO)NC(=O)[C@H](Cc1c[nH]cn1)NC(=O)[C@@H](N)CCCCN)C(=O)N[C@H](C(=O)N[C@@H](CCCCN)C(=O)N[C@@H](CCCCN)C(=O)O)C(C)C (H-KHSVVKK-OH)	Not Active	Not Active	
